NR2E3 ag-1: agonists of human NR2E3 nuclear receptor | actives 0.35% (n = 360,000) | inhibition of corepressor binding, % at 3.98 µM | CHO-S Gal4-NCOR/VP16-NR2E3 two-hybrid, luciferase | AID 602229 | Q9Y5X4;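 active = inhibition above the mean of all tested compounds plus 3 SD, cut at about 70% in these data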;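 also: 0% = DMSO with NR2E3 transfected cells and 100% = cells lacking NR2E3 construct; higher means lower luciferase signal from less NR2E3 corepressor binding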
PG9 binder: PG9 antibody binding by small molecule | TR-FRET gp120-PG9 antibody binding | inhibition, % at 6.7 µM | actives 0.43% (n = 360,000); in the data active = inhibition above about 8.5%
Rev-erbA mod: Rev-erb alpha (human) modulation; Rev-erbα–FITC-DNA binding, fluorescence polarization, 90 min; activity, % at 10 µM; actives 0.79% (n = 370,000);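 active = activity above about 14%, limit read from the data; passing the limit was not always enough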;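 also: 0% = DMSO wells with 35 nM protein and 100% = DMSO wells with 750 nM protein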
Target sequence (P20393 whole entry, looked up): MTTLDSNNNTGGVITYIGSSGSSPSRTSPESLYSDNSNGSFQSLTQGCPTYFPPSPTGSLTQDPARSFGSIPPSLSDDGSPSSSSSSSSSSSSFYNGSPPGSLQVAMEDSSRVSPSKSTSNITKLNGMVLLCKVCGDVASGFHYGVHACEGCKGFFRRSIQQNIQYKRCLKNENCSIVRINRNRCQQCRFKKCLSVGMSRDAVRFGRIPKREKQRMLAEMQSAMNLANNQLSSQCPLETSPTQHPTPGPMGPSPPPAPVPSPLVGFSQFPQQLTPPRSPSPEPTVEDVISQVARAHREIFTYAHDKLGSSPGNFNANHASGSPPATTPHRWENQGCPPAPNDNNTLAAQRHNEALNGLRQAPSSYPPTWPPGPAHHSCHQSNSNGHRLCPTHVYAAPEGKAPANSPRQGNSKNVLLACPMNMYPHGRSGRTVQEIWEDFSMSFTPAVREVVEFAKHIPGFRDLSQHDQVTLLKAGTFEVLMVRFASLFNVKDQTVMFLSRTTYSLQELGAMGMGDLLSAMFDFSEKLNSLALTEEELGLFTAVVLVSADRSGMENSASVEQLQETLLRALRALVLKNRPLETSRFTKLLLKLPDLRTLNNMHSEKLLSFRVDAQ
NR2E3 ag-2: agonists of human nuclear receptor NR2E3 | Q9Y5X4 | GST-NR2E3/biotin-RetCOR TR-FRET, 1536-well | inhibition of corepressor binding, % at 4.78 µM | actives 0.12% (n = 320,000);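 active = percent inhibition above the cutoff of mean plus 3 SD of all tested compounds, set per screening campaign, cut at about 20% in these data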;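 also: 0% = DMSO wells and 100% = biotin wells as full block of FRET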
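Material: NR2E3–RetCOR corepressor complex / Incubation: Compound–protein incubation for 5 h at 4 °C / Dosing: compound at 4.8 µM, single dose / Detection: time-resolved FRET / Benchmarks: high control biotin, low control 0.6% DMSO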
NR1D1 mod conf: Rev-erb alpha (human) modulation, hit confirmation; activation, % at 25 µM; shares compounds with Rev-erbA mod; actives 61% (n = 3,000); Rev-erb alpha FITC-DNA binding, fluorescence polarization, 90 min;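 active = activation at or above a set limit, or at least 3 SD above the negative control mean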;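 also: 0% = 35 nM protein with DMSO and 100% = 750 nM protein high control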
RORg DNA counter: affects RORgamma DNA binding in a Rev-erb alpha counter-screen; shares compounds with Rev-erbA mod; purified RORgamma protein-FITC-DNA binding, fluorescence polarization; IC50, µM; actives 8% (n = 910); AID 1259320;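 active = Compounds whose fitted half-maximal concentration for disrupting protein-DNA binding is below 10 micromolar; the record names Rev-erb in its text, so the target is in doubt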
Active calls of the source: *; i = inactive; · = not tested or not shown; ! = not active in a repeat. An excerpt weighted towards active compounds, which were near 1.4% of everything screened.

SMILES	NR2E3 ag-1	PG9 binder	Rev-erbA mod	NR2E3 ag-2	NR1D1 mod conf	others
O=C(Cn1cnnn1)N[C@@H]1C(=O)N2C(C(=O)O)=C(CSc3nncs3)CS[C@H]12	·	·	-7	·	·
CC(C)N1CCCCC(NC(=O)c2cccc(C(F)(F)F)c2)C1=O (stereo not drawn)	·	·	10	·	·
O=C(CCCn1c(=S)[nH]c2ccccc2c1=O)N1CCN(c2cccc(Cl)c2)CC1	2	3	26*	1	57*
CN1C(=O)C[C@@](C#N)(C(=O)NCc2ccccc2)[C@H]1c1ccccc1	·	·	-4	·	·
CC1=C(C#N)C(c2ccoc2)C(C(=O)OCc2ccccc2)=C(N)S1 (stereo not drawn)	-7	1	3	0	·
CCC[C@H]1[C@@H](NC(=O)c2ccc(Cl)c(C(F)(F)F)c2)CC[C@@]23CCCN2C(=O)CCC[C@@H]13	·	·	-8	·	·
COCCCN1C(=O)[C@H](CC(=O)NCc2cccs2)[C@]2(C(=O)OC)CCCCC=C12	·	·	-9	·	·
CC(C)Nc1nc(-c2ccncc2)nc(-c2ccc(Cl)cc2)c1C#N	0	-3	20*	2	9
Clc1ccc2nc(N3CCNCC3)nc(-c3ccccc3)c2c1	17	-1	5	1	·
COc1ccc(-n2nc(C(=O)NCC(=O)N3CCN(c4cccc(Cl)c4)CC3)c3ccccc3c2=O)c(OC)c1	8	-1	31*	-1	14
Cn1nc(C(C)(C)C)cc1NC(=O)C1(C)CCN1C(=O)c1ccccc1CCc1ccccc1 (stereo not drawn)	-11	-1	20*	·	-1
Cc1nc(NC(=O)c2ccc(Cl)cc2)sc1Cc1ccc2c(c1)OCO2	-47	1	30*	-1	6
COC(=O)COc1ccc2cc(-c3ccc(OC)cc3)c(=O)oc2c1	-8	-1	25*	-2	-4
Cc1ccc2c(c1)N(CCCC(=O)NCc1ccc(F)cc1)C(=O)CO2	·	·	3	·	·
CCC(=O)c1ccc(N2CCN(S(=O)(=O)c3ccccc3)CC2)c(F)c1	-42	-3	23*	-1	46*	RORg DNA counter=>40
COc1cccc(NC(=O)C2CCCN2C(=O)NCc2ccccc2)c1 (stereo not drawn)	·	·	1	·	·
COC(=O)C1CN(Cc2ccc(F)cc2)CCS(=O)(=O)N1Cc1ccc(C(F)(F)F)cc1 (stereo not drawn)	·	·	-3	·	·
O=C(CCCCn1c(=O)[nH]c2ccccc2c1=O)N1CCN(c2cccc(C(F)(F)F)c2)CC1	6	0	-1	2	·
CC(=O)c1ccc(Nc2nc(C(N)Cc3ccc(Cl)cc3)cs2)cc1 (stereo not drawn)	5	1	-4	·	·
CC(=O)NC(=S)Nc1ccc(NC(=S)NC(=O)/C=C/c2ccco2)cc1	11	-1	-4	-2	·
COc1cccc(-c2nc(CS(=O)(=O)CC(=O)NCc3ccc(Cl)cc3)c(C)o2)c1	-22	3	29*	-3	32*	RORg DNA counter=>40
c1cc2cc(CNc3nc(NCC4CC4)nc4ccsc34)ccc2o1	16	0	2	·	·
Cc1nc(NC(=O)c2cncc(Br)c2)ccc1Br	-18	0	62*	1	55*	RORg DNA counter=>40
CN(C)c1cccc(/C=C2\CC3(OC(=O)c4cccc(F)c4)CCCN2C3)c1 (stereo not drawn)	·	·	5	·	·
COc1ccc2oc(C(=O)Nc3ccccc3N3CCOCC3)c(C)c2c1	-26	2	29*	3	9
SMILES	NR2E3 ag-1	PG9 binder	Rev-erbA mod	NR2E3 ag-2	NR1D1 mod conf	others
NC(=O)CSc1nc2c(sc(=S)n2-c2ccccc2)c(=O)[nH]1	-19	0	1	·	·
CSc1nc(SCC(=O)O)c2sc3nc(-c4ccccc4)c4c(c3c2n1)CCC4	20	1	-11	·	·
O=C(CCn1c(=S)[nH]c2cc3c(cc2c1=O)OCO3)NCCc1ccccc1Cl	12	-1	23*	·	13*
O=C(CSc1nc(C2CC2)nc2ccccc12)Nc1ccccc1Cl	-17	0	21*	-2	12
O=[N+]([O-])c1ccc(O)c2cccnc12	8	-3	4	-5	·
N#CCC[C@@H]1CC[C@]2(CCCN(C(=O)c3ccc4ccccc4n3)C2)O1	·	·	4	·	·
CCCSc1nc(SCC(=O)NCc2ccccc2)c2c3c(sc2n1)COC(C)(CC)C3 (stereo not drawn)	-16	2	77*	-1	78*	RORg DNA counter=>40
C[C@H]1[C@@H](N(C)Cc2ccccc2)CC[C@@]23CCCN2C(=O)CCC[C@@H]13	·	·	-4	·	·
O=S(=O)(NCCc1csc(-c2cccnc2)n1)c1cccs1	-38	0	24*	-3	-5
O=c1cc(-c2ccccc2)oc2cc(O)ccc12	-92	2	2	·	·
C#CCNC(=O)C[C@H]1C[C@@]2(C(=O)OC)C(=C[C@H](COCc3ccccc3)O[C@@H]2C)N(Cc2ccco2)C1=O	·	·	2	·	·
CC(=O)[C@@H]1[C@@H]2C(=O)N(Cc3ccccc3)C(=O)[C@@H]2C2c3ccccc3C=CN21 (stereo partly drawn)	-3	0	26*	-1	28*
C=CCN(CC#Cc1ccccc1)Cc1ccc(OC)cc1OC	·	·	4	·	·
CN(C)c1ccc2nc3c(=O)[nH]c(=O)nc-3n(CC(O)C(O)C(O)CO)c2c1 (stereo not drawn)	0	-14	33*	-9	37*	RORg DNA counter=i
N#CCNC(=O)c1nn2c(C(F)(F)F)cc(-c3ccccc3)nc2c1Br	-10	-1	57*	0	31*	RORg DNA counter=>40
CC(=O)N1CCN(C(=O)c2ccc(Cl)c(S(=O)(=O)N3CCCC3)c2)CC1	32	2	0	·	·
COc1cccc(OC)c1C(=O)NC(=S)Nc1cc(-c2nc3ccccc3[nH]2)ccc1Cl	-5	7	26*	-1	24*
CCC(=O)Nc1nnc(SCC(=O)c2ccc3c(c2)Cc2ccccc2-3)s1	-39	7	44*	-9	17*
CCN1/C(=C/c2ccc3cc(C)ccc3[n+]2C)Sc2ccc3sccc3c21	66	-34	12	·	·
CSc1ccc(CCNC(=O)c2cc(-c3ccccc3)c(N3CCOCC3)s2)cc1	-1	2	67*	4	51*	RORg DNA counter=i
COc1ccc(-n2nc(C(=O)NCC(=O)Nc3ccccn3)c3ccccc3c2=O)cc1Cl	-3	1	66*	·	45*	RORg DNA counter=i
O=c1[nH]c(Cc2ccc(F)cc2)nc2scc(-c3ccc(F)cc3)c12	-44	0	35*	-2	36*	RORg DNA counter=>40
O=C(CSc1nc2ccsc2c(=O)n1Cc1ccccc1)NCc1ccco1	-15	16*	17*	0	5
Cc1ccc(S(=O)(=O)N2CCOCC2)cc1C(=O)N(C)CCOc1ccc(Cl)cc1	11	·	-3	0	·
Cc1ccccc1Cn1cc(NC(=O)c2cc(-c3cccs3)on2)cn1	-5	5	20*	0	5
Fc1ccc(-[n+]2nc(Nc3ccccc3)sc2-c2ccc(OCc3ccccc3)cc2)cc1	-8	-1	156*	-4	11
